Assay results from different studies.
Compare with care: the assays were run in different laboratories.
Organism: Staphylococcus aureus
Observed: microbial killing

With `CCOC(=O)c1c(N)csc1-c1cn(-c2ccccc2)nc1-c1ccc(C)cc1` the MBC was 0.125 µg/mL (broth dilution).
The MBC of `COc1c(C)c(OC(=O)c2ccccc2)c(C)c(O)c1C(=O)/C=C/c1ccccc1` is reported as over 5000 µg/mL (broth dilution; ATCC25923).
`CC(=O)NC[C@H]1CN(c2ccc(N3CCOCC3)c(F)c2)C(=O)O1` gave an MBC of 64 µM (broth dilution; MRSA NRS119; drug-resistant strain).
`O=C(O)CN1C(=O)/C(=C/c2ccc(-c3ccc(N(c4ccccc4)c4ccccc4)cc3)cc2)NC1=S` has an MBC of 3.9 µg/mL (broth dilution; ATCC25923).
`O=[N+]([O-])c1ccc(-c2nc3cccc(O)c3[nH]2)o1` has an MBC of 2 µg/mL (ATCC33591).
`CCCCCCCC(=O)Oc1c(C)c(O)c(C(=O)/C=C/c2ccccc2)c(OC)c1C` gave an MBC of over 5000 µg/mL (broth dilution; ATCC25923).
`Cc1cc(/C=C2\Sc3ccccc3N2CCCN2CCC(C)CC2)c2ccccc2[n+]1C.[I-]` gave an MBC of 8 µg/mL (ATCC29213).
The MBC of `O=C(O)CN1C(=O)/C(=C/c2c3ccccc3c(-c3ccc(N(c4ccccc4)c4ccccc4)cc3)c3ccccc23)SC1=S` is reported as over 1000 µg/mL (broth dilution; ATCC43300).
The MBC of `COc1c(C)c(OC)c2c(c1C)OC(c1ccccc1)CC2=O` (centres unmarked) is reported as over 5000 µg/mL (broth dilution; ATCC25923).
For `N#CC(=Cc1cn(-c2ccccc2)nc1-c1ccccc1)C1=NC(=O)CS1`, the MBC was 0.25 µg/mL (broth dilution).
`CN[C@H](CC(C)C)C(=O)N[C@H]1C(=O)N[C@@H](CC(N)=O)C(=O)N[C@H]2C(=O)N[C@H]3C(=O)N[C@H](C(=O)N[C@H](C(=O)O)c4cc(O)cc(O)c4-c4cc3ccc4O)[C@H](O)c3ccc(c(Cl)c3)Oc3cc2cc(c3O[C@@H]2O[C@H](CO)[C@@H](O)[C@H](O)[C@H]2O[C@H]2C[C@](C)(N)[C@H](O)[C@H](C)O2)Oc2ccc(cc2Cl)[C@H]1O` has an MBC of 1 µM (broth dilution; ATCC6538).
With `O=C1NC(=S)N/C1=C\c1c2ccccc2c(-c2ccc(N(c3ccccc3)c3ccccc3)cc2)c2ccccc12` the MBC was over 1000 µg/mL (broth dilution; ATCC43300).
With `CCCCCOc1c(OC)cc(NC(C)CCCNC(=S)NCCCC(C)Nc2cc(OC)c(OCCCCC)c3c(CC)ccnc23)c2nccc(CC)c12.Cl.Cl` (centres unmarked) the MBC was 10 to 20 µg/mL (ATCC43300 MRSA; drug-resistant strain).
The MBC of `COc1c(C)c(OC)c(C(=O)/C=C/c2ccccc2)c(OC)c1C` is reported as over 5000 µg/mL (broth dilution; ATCC25923).
`COc1cc(NC(C)CCCNC(=O)c2ccncc2C(=O)NCCCC(C)Nc2cc(OC)cc3ccc(C(C)(C)C)nc23)c2nc(C(C)(C)C)ccc2c1.Cl` (centres unmarked) has an MBC of 10 to 20 µg/mL (ATCC43300 MRSA; drug-resistant strain).
The MBC of `O=C1NC(=S)N/C1=C\c1ccc(-c2ccc(N(c3ccccc3)c3ccccc3)cc2)c2ccccc12` is reported as over 1000 µg/mL (broth dilution; ATCC25923).
`CCCCCC(=O)Oc1c(C)c(O)c(C(=O)/C=C/c2ccccc2)c(OC)c1C` gave an MBC of over 5000 µg/mL (broth dilution; ATCC25923).
`N#CC(=Cc1ccccc1O)C1=NC(=O)C(=Cc2cn(-c3ccccc3)nc2-c2ccccc2)S1` has an MBC of 0.5 µg/mL (broth dilution).
`COc1c(C)c(OC(C)=O)c(C)c(O)c1C(=O)/C=C/c1ccccc1` has an MBC of over 5000 µg/mL (broth dilution; ATCC25923).
With `O=C1NC(=S)N/C1=C\c1ccc(-c2ccc(N(c3ccccc3)c3ccccc3)cc2)cc1` the MBC was over 1000 µg/mL (broth dilution; ATCC6538).
The MBC of `CCCCCCCCCCCCCCCC#CC(=O)O` is reported as 15.6 µg/mL.
With `COc1c(C)c(OC(C)=O)c(C)c(OC(C)=O)c1C(=O)/C=C/c1ccccc1` the MBC was over 5000 µg/mL (broth dilution; ATCC25923).
For `COc1cc(Cc2cnc(N)nc2N)cc(OC)c1OC`, the MBC was 2 µg/mL (broth dilution; 48 h).
